Broadly, the pIC50 is the IC50 on a negative log10 scale, so that one unit is a factor of ten. The pKi is −log10 of the Ki, conventionally taken in molar units. One may read the solubility as how much of the substance goes into solution per volume. High values mean much dissolved substance, low ones little dissolved substance.

pIC50, pKi: −log10 of the molar value. Values after ≈ are worked out from the molar mass of the structure shown. Active and inactive are the calls of the source. The rule behind the calls is not given here.

Consider 29 compounds from ChEMBL document CHEMBL4825730, “Discovery of a First-in-Class Inhibitor of the PRMT5-Substrate Adaptor Interaction” (J Med Chem, 2021).

In one data set the target is PRMT5/MEP50 complex (Homo sapiens, UniProt O14744). The experiment in a line: Displacement of fluorophore-labeled RIOK1 from human PRMT5/WDR77 hetero octameric complex expressed in Sf9 cells by competition fluorescence polarization (FP) assay.
Chain of PRMT5/MEP50 complex (O14744 whole entry): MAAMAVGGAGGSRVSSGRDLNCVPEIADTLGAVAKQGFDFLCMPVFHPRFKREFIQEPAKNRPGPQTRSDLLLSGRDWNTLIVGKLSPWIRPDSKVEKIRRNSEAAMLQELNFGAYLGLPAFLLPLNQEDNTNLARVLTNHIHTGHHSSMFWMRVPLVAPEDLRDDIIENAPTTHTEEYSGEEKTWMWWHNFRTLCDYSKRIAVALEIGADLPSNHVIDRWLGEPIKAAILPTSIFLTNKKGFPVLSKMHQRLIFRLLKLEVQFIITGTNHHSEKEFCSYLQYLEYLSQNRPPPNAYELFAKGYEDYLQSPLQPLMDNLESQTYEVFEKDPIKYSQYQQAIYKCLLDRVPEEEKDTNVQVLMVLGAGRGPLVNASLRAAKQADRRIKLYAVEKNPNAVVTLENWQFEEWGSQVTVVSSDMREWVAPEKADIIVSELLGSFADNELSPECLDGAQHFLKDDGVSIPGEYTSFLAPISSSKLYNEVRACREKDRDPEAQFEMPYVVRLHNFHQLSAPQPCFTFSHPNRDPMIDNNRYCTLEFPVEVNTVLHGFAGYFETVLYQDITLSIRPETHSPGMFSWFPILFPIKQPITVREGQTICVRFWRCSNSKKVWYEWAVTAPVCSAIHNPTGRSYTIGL
Chain of PRMT5/MEP50 complex (Q9BQA1 whole entry, further chain): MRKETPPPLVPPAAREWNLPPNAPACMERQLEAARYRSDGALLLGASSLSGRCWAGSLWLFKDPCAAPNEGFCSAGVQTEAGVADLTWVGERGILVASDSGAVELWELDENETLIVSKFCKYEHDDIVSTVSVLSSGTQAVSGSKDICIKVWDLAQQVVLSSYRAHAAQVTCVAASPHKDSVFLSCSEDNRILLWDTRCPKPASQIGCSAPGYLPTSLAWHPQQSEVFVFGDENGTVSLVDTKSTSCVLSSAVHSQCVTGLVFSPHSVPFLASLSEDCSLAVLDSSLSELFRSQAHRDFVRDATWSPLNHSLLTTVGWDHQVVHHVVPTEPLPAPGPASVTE
Data set [1] has as its target T1, Protein arginine N-methyltransferase 5 (Homo sapiens, UniProt O14744). Briefly: Covalent inhibition of human PRMT5 assessed as initial binding constant by LC-MS analysis.
Data set [2] in a line: Solubility in PBS buffer. Format: physicochemical.
Data set [3] is described as follows: Stability in human plasma assessed as compound remaining relative to control. Format: ADME, cell-free.
A short description of data set [4]: Stability in mouse plasma assessed as compound remaining relative to control. Format: ADME, cell-free.
The target of data set [5] is T1, Protein arginine N-methyltransferase 5. Briefly: Covalent inhibition of human PRMT5 assessed maximum potential inactivation rate by LC-MS analysis.
For data set [6] the target is unchanged. Briefly: Covalent inhibition of human PRMT5 assessed as Kinact/Ki ratio by LC-MS analysis.
Data set [7] in a line: Disruption of human N-terminal SmBiT peptide-tagged PRMT5/N-terminal LgBiT tagged RIOK1 complex expressed in intact HEK293T cells measured after 40 mins by NanoBiT assay. As to conditions: HEK-293T. The data set is classed as cell-based.
Data set [8] in a line: Displacement of fluorophore-labeled RIOK1 from human PRMT5 C278A mutant/WDR77 hetero octameric complex expressed in Sf9 cells by competition fluorescence polarization (FP) assay. The gist of the method: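 Competition FP with Sf9-expressed untagged PRMT5:WDR77 (WT or C278A) at 200 nM protomer and 10 nM fluorophore-labeled RIOK1 PBM peptide probe. […] Incubated at RT, read at 40 min, 8-point dose range, triplicate. Normalized to DMSO (100) and unlabeled peptide control at 20 μM (0).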

The target in data set [9] is T1, Protein arginine N-methyltransferase 5. The experiment in a line: Binding affinity to human wild type PRMT5 assessed as increase in protein mass by deconvoluted mass spectra analysis. The gist of the method: (§1)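 Purified untagged PRMT5:WDR77 (Sf9 co-expressed) exchanged into 10 mM HEPES 7.4, 150 mM NaCl, 1 mM TCEP. Protein diluted to 10 μM; 10 μL protein plus 1 μL compound (0.5 mM stock in DMSO) or DMSO in 90 μL buffer, 4 h at RT. Intact mass by LC-ToF on C4 column at 80 °C, positive ESI, spectra deconvoluted by MaxEnt1.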

The target in data set [10] is Methylosome protein WDR77 (Homo sapiens) (UniProt Q9BQA1). The experiment in a line: Binding affinity to human wild type WDR77 assessed as increase in protein mass by deconvoluted mass spectra analysis. The gist of the method: as §1
Chain of Methylosome protein WDR77 (Homo sapiens) (Q9BQA1 whole entry): as the sequence (Q9BQA1 whole entry, further chain) above
In data set [11] the test system is Protein arginine N-methyltransferase 5 (Homo sapiens), O14744 [C278A]. Briefly: Binding affinity to human PRMT5 C278A mutant assessed as increase in protein mass by deconvoluted mass spectra analysis. Summed up:
as §1

Data set [12] addresses PRMT5/MEP50 complex (Homo sapiens) (UniProt O14744+Q9BQA1). The experiment in a line: Displacement of full-length pICIn protein from human PRMT5/WDR77 hetero octameric complex at 2 uM pretreated by SPR competition assay. (In general: SPR reads the build-up and loss of mass on a sensor chip optically.)

T1 sequence (O14744 whole entry): as the sequence (O14744 whole entry) above
Chain of Protein arginine N-methyltransferase 5 (Homo sapiens), O14744 [C278A] (O14744 whole entry C278A): as the sequence (O14744 whole entry) above, with C278A counted along it

Turning to `Cc1ccc(NC(=O)Cn2ncc(F)cc2=O)cc1S(=O)(=O)NCCc1ccccn1`, on PRMT5/MEP50 complex, the pIC50 is 4.45. Further, the pKi in data set [1] was 4.24.
Turning to `Cc1ccc(NC(=O)Cn2ncc(Cl)c(Cl)c2=O)cc1S(=O)(=O)NCCc1cccnc1`, the pIC50 at PRMT5/MEP50 complex was 5.34. The solubility in [2] was found to be 88 µM (≈ 43.7 µg/mL). Further, the Stabilty in [3] is listed as 100%; in [4] it was 21%.
With `Cc1cnc(NC(=O)Cn2ncc(Cl)c(Cl)c2=O)cc1S(=O)(=O)N(C)C`, the solubility in data set [2] came to 7.6 µM (≈ 3.19 µg/mL).
Compound `Cc1ccc(NC(=O)Cn2ncc(Cl)c(Cl)c2=O)cc1S(=O)(=O)NCCc1ccncc1` showed a pIC50 on PRMT5/MEP50 complex of 5.60. Moreover, the solubility in data set [2] came to 93 µM (≈ 46.2 µg/mL). The Stabilty in data set [3] was 92%; in data set [4] it was 2%.
In the case of `Cc1ccc(NC(=O)Cn2ncc(Cl)cc2=O)cc1S(=O)(=O)NCCc1ccccn1`, the pIC50 on PRMT5/MEP50 complex is 4.14. Further, the negative logarithm of the Ki (pKi) in data set [1] is 4.44.
At PRMT5/MEP50 complex, `COc1ccc(NC(=O)Cn2ncc(Cl)c(Cl)c2=O)cc1S(=O)(=O)NCCc1ccccn1` gave a pIC50 of 4.63. In data set [2], the solubility turned out to be 96 µM (≈ 49.2 µg/mL).
Consider `Cc1ncc(NC(=O)Cn2ncc(Cl)c(Cl)c2=O)cc1S(=O)(=O)N1CCCN(C)CC1`, for which the negative logarithm of the IC50 (pIC50) at PRMT5/MEP50 complex is < 3.70. This compound also yielded a solubility in data set [2] of 96 µM (≈ 47 µg/mL). Further, the figures for the Stabilty in [3] and in [4] were 70% and 3%, respectively.
`O=C(NC[C@H](O)CN1CCc2ccccc2C1)c1cc(NC2COC2)ncn1`: in data set [2], the solubility came to 101 µM (≈ 38.7 µg/mL).
As for `Cc1ccc(NC(=O)Cn2ncc(F)c(C)c2=O)cc1S(=O)(=O)NCCc1ccccn1`, on PRMT5/MEP50 complex, the pIC50 was 4.14.
For the compound `Cc1ccc(N(C)C(=O)[C@H](C)n2ncc(Cl)cc2=O)cc1S(=O)(=O)NCCc1ccccn1`, at PRMT5/MEP50 complex, the pIC50 is < 3.70. The compound further displayed a solubility in data set [2] of 114 µM (≈ 55.9 µg/mL).
The compound `Cc1ccc(NC(=O)[C@@H](C)n2ncc(Cl)c(Cl)c2=O)cc1S(=O)(=O)NCCc1ccccn1` showed a pIC50 on PRMT5/MEP50 complex of 4.26. This compound displayed a solubility in [2] of 70 µM (≈ 35.7 µg/mL). Further, the Stabilty came to 95% in data set [3] and 97% in data set [4]. The same compound displayed a Kinact in data set [5] of 1.05 min⁻¹. In addition, the pKi in [1] is 4.11. Moreover, the Ratio in data set [6] turned out to be 226 M⁻¹ s⁻¹.
As to `Cc1ccc(NC(=O)Cn2ncc(Cl)c(Cl)c2=O)cc1S(=O)(=O)N1CCCN(C)CC1`, on PRMT5/MEP50 complex, the pIC50 was 5.27. Also, the solubility in data set [2] stood at 98 µM (≈ 47.9 µg/mL). The values for the Stabilty in [3] and in [4] were 84% and 0%, respectively.
In data set [2], `Nc1nc2cc(CC[C@H]3C[C@@H](n4ccc5c(N)ncnc54)[C@H](O)[C@@H]3O)ccc2cc1Br` [ONAMETOSTAT] gave a solubility of 7 µM (≈ 3.38 µg/mL).
Turning to `Cc1ccc(N(C)C(=O)Cn2ncc(Cl)c(Cl)c2=O)cc1S(=O)(=O)NCCc1ccccn1`, on PRMT5/MEP50 complex, the negative logarithm of the IC50 (pIC50) was < 3.70. Further, in [2], the solubility was determined as 86 µM (≈ 43.9 µg/mL). For the same compound, the values for the Stabilty in data set [3] and in [4] were 89% and 86%, respectively.
`CCc1ccc(NC(=O)Cn2ncc(Cl)c(Cl)c2=O)cc1S(=O)(=O)NCCc1ccccn1` had a pIC50 at PRMT5/MEP50 complex of 5.38. Further, the solubility in data set [2] stood at 12 µM (≈ 6.12 µg/mL).
Turning to `Cc1ccc(NC(=O)Cn2nccc(Cl)c2=O)cc1S(=O)(=O)NCCc1ccccn1`, the values for the pIC50 (on PRMT5/MEP50 complex; in data set [7]) were < 3.70 and < 4.00, respectively.
In the case of `Cc1ccc(NC(=O)Cn2ncc(Cl)c(Cl)c2=O)cc1S(=O)(=O)NCCc1ccccn1`, the pIC50 was 5.66 on PRMT5/MEP50 complex and < 4.00 in [8]. The result in data set [9] and in [12] was Active. Also, the result in data set [10] and in [11] was inactive. For the same compound, the negative-log Ki (pKi) in data set [1] is 5.10.
For the compound `CN(C)S(=O)(=O)N1CCCC(NC(=O)Cn2ncc(Cl)c(Cl)c2=O)C1` (stereo not given), the pIC50 on PRMT5/MEP50 complex was < 3.70. In data set [2], this compound yielded a solubility of 98 µM (≈ 40.4 µg/mL).
For `Cc1cc(C)c(S(=O)(=O)NCCc2ccccn2)cc1NC(=O)Cn1ncc(Cl)c(Cl)c1=O`, in that order: 5.21 and 14 µM (≈ 7.15 µg/mL).
In the same order, the values of `Cc1ccc(NC(=O)Cn2ncc(Cl)c(Cl)c2=O)cc1S(=O)(=O)N1CCCCC1` are 4.90 and 0.8 µM (≈ 0.367 µg/mL).
At PRMT5/MEP50 complex, `Cc1ccc(NC(=O)Cn2ncc(F)c(Cl)c2=O)cc1S(=O)(=O)NCCc1ccccn1` had a pIC50 of 6.43.
With `Cc1ccc(NC(=O)Cn2ncc(Cl)c(Cl)c2=O)cc1S(=O)(=O)N1CCN(C)CC1`, at PRMT5/MEP50 complex, the pIC50 is 5.00. The compound further yielded a solubility in data set [2] of 89 µM (≈ 42.2 µg/mL). Also, the Stabilty worked out at 72% in [3] and 0% in data set [4].
The compound `Cc1cc(NC(=O)Cn2ncc(Cl)c(Cl)c2=O)cc(S(=O)(=O)NCCc2ccccn2)c1C` showed a pIC50 on PRMT5/MEP50 complex of 5.60. In addition, the solubility in [2] is 3.7 µM (≈ 1.89 µg/mL).
On to `Cc1ccc(NC(=O)Cn2ncc(Cl)c(Cl)c2=O)cc1S(=O)(=O)N(C)C`, for which, at PRMT5/MEP50 complex, the pIC50 was 4.85.
On PRMT5/MEP50 complex, `Cc1ccc(NC(=O)Cn2ncc(Cl)c(Cl)c2=O)c(C)c1S(=O)(=O)NCCc1ccccn1` gave a pIC50 of 4.41. In addition, in data set [2], the solubility turned out to be 7.8 µM (≈ 3.98 µg/mL).
`Cc1ccc(NC(=O)Cn2ncc(Cl)c(Cl)c2=O)nc1S(=O)(=O)NCCc1ccccn1`: the negative-log IC50 (pIC50) at PRMT5/MEP50 complex is 5.35. In data set [2], this compound returned a solubility of 5 µM (≈ 2.49 µg/mL). The Stabilty in data set [3] came out at 96%; in data set [4], 75%.
As to `Cc1ccc(NC(=O)C(C)n2ncc(Cl)c(C)c2=O)cc1S(=O)(=O)NCCc1ccccn1` (racemic), at PRMT5/MEP50 complex, the pIC50 is < 3.70.
`Cc1ccc(NC(=O)[C@H](C)n2ncc(Cl)c(Cl)c2=O)cc1S(=O)(=O)NCCc1ccccn1` showed a pIC50 at PRMT5/MEP50 complex of 6.52. The solubility in data set [2] was 64 µM (≈ 32.7 µg/mL). For the same compound, the Stabilty in [3] and in data set [4] was 92% each time. Moreover, the Kinact in data set [5] stood at 1.95 min⁻¹. In data set [1], the negative-log Ki (pKi) is 5.70. Further, in [6], the Ratio came to 14600 M⁻¹ s⁻¹.
The compound `O=C(Cn1ncc(Cl)c(Cl)c1=O)Nc1cccc(S(=O)(=O)NCCc2ccccn2)c1` had a pIC50 at PRMT5/MEP50 complex of 4.72. The compound further came in with a solubility in data set [2] of 19 µM (≈ 9.16 µg/mL).
